Test results: ChEMBL document CHEMBL1152819, “Evaluation of hexadecyloxypropyl-9-R-[2-(Phosphonomethoxy)propyl]- adenine, CMX157, as a potential treatment for human immunodeficiency virus type 1 and hepatitis B virus infections” (Antimicrob Agents Chemother, 2007)

Tested on: Human immunodeficiency virus 1
Assay: Antiviral activity against HIV1 in human MT2 cells
Type: functional, organism-based
Procedure, shortened: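 MT-2 cells in RPMI 1640 with 10% FBS and 10 mM HEPES, infected with HIV-1 LAI at MOI 0.001 TCID50/cell. Incubated with threefold serial dilutions, three wells per dilution. EC50 taken as the concentration inhibiting p24 antigen production by 50%.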

## CCCCCCCCCCCCCCCCOCCCOP(=O)(O)COCCn1cnc2c(NC3CC3)nc(N)nc21
  EC50: 20 pM
